# Reference: publication PMC3785103 (Molecular pharmaceutics, 2013)
# Like-named read-outs stand apart in the source and are kept apart here. [ ]: non-standard residue; d: D form. d2Nal = N[C@H](Cc1ccc2ccccc2c1)C(=O)O; Nle = CCCC[C@H](N)C(=O)O
# Assays:
# MC1R = settings: read-out: Ki for MC1R, cited from earlier work
# MC5R [1] = settings: read-out: Ki for MC5R; unlabeled peptide ligands; cited from earlier work
# MC5R [2] = assay: Co-injection of MC5R-selective ligand to block kidney uptake of probe; assay type: in vivo, mouse; settings: 5 nmol/kg MC1RL-800 co-injected with 1 nmol/kg MC5R-selective ligand, 2 h
# Summary of the method: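 Female nu/nu mice (6–8 weeks) carried s.c. xenografts: 1 × 10⁶ A375/MC1R cells in the right flank and parental A375 cells in the left. At 500–800 mm³ tumor volume, mice received 5 nmol/kg MC1R ligand–IRDye800CW i.v. (tail vein, in 100 μL sterile saline) co-injected with 1 nmol/kg MC5R-specific ligand. Fluorescence imaging used mean pre-injection tumor signal subtracted from normalized post-injection ROI intensities.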
# [3] = parameters: species or system mouse; settings: mean±s.d. of 10 simulations
# in vivo = settings: female, nu/nu, mouse
# [4] = test system: A375/MC1R and A375 xenograft tumors; assay: in vivo; settings: female, nu/nu, mouse, 5 nmol/kg
compound,measurement,setting,value
H-YV[Nle]GH[d2Nal]R[dF]DRFG-NH2 [reference compound],Ki,MC1R; unlabeled peptide ligands,5600 pM
same,Ki,MC5R [1],710 pM
4-phenylbutyryl-His-DPhe-Arg-Trp-Gly-Lys(hex-5-ynoyl)-NH2 [unlabeled ligand],Ki,MC1R; unlabeled peptide ligands,240 pM
same,Ki,MC5R [1],46000 pM
"CC1(C)C(=CC=C2CCCC(C=CC3=[N+](CCCCS(=O)(=O)[O-])c4ccc(S(=O)(=O)O)cc4C3(C)C)=C2Oc2ccc(S(=O)(=O)O)cc2)N(CCCCCC(=O)NCCN2C(=O)CC(SCCC(=O)NCCCC[C@H](NC(=O)CNC(=O)[C@H](Cc3c[nH]c4ccccc34)NC(=O)[C@H](CCCNC(=N)N)NC(=O)[C@@H](Cc3ccccc3)NC(=O)[C@H](Cc3c[nH]cn3)NC(=O)CCCc3ccccc3)C(N)=O)C2=O)c2ccc(S(=O)(=O)O)cc21 (stereo partly drawn) [MC1RL-800, 4-phenylbutyryl-His-DPhe-Arg-Trp-Gly-Lys(Mpr-IRDye800CW)-NH2]",Ki,MC1R; NIRF dye conjugates,400 ± 100 pM
same,decrease of A375/MC1R tumor signal,MC5R [2],28%
same,"Kki, rate of accumulation of ligand in the kidney specific binding compartment",[3],1E-2+6.8E-3 (NU.h)^−1
same,"Kko, rate of clearance of ligand from kidney back to the bloodstream",[3],0.96 ± 0.14 h⁻¹
same,"Kni, rate of accumulation in non-specific tissue",[3],1.8 ± 0.2 (NU.h)^−1
same,"Kno, rate of clearance from non-specific tissue",[3],2.3 ± 0.6 h⁻¹
same,"Kto, rate of clearance from tumor specific binding compartment",[3],26+12 (h)^−1
same,"Kti, rate of probe accumulation in tumor specific binding compartment",[3]; fit to 3 nmol/kg ex vivo data,2.7+1.4 (NU.h)^−1
same,half-life,"in vivo; 5 nmol/kg, half-life (clearance) in the tumor",22 h
same,half-life,in vivo; half-life (clearance) in negative tissue,16 h
same,half-life (clearance) in the tumor,[4],~22 h
